Tests used:
[1] = target: Alpha adrenergic receptor 1A and 1B (Rattus norvegicus) (UniProt P15823+P43140); test: Selectivity is ratio of pKi (binding affinity) of alpha-1B receptor to that of alpha-1A receptor.; format: protein assay
[2] = target: Alpha adrenergic receptor 1A and 1D (Rattus norvegicus) (UniProt P23944+P43140); test: Selectivity is ratio of pKi (binding affinity) of Alpha-1D to that of alpha1A; format: protein assay
[3] = target: T1, Alpha-1A adrenergic receptor (Bos taurus, UniProt P18130); test: In vitro binding affinity towards alpha-1A adrenergic receptor of bovine clone in radioligand binding assay
T1 sequence (P18130 whole entry): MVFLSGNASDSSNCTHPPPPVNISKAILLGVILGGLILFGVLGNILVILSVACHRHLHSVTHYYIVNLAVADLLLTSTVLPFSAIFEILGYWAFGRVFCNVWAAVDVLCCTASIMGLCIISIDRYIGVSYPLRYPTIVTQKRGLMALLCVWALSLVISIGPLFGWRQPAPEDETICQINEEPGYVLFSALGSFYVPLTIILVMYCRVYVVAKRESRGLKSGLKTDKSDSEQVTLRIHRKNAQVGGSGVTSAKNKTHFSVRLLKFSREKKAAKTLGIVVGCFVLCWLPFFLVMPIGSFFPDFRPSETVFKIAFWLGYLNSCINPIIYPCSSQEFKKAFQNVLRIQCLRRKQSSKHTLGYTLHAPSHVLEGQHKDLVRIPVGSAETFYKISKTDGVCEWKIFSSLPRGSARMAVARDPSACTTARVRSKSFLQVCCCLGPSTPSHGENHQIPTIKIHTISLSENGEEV

[4] = target: T2, Alpha-1D adrenergic receptor (Rattus norvegicus) (UniProt P23944); test: Efficacy relative to phenylephrine (PE) constrict tissue containing the alpha-1D adrenergic receptor in rat aorta; format: functional, tissue-based
T2 sequence (whole entry): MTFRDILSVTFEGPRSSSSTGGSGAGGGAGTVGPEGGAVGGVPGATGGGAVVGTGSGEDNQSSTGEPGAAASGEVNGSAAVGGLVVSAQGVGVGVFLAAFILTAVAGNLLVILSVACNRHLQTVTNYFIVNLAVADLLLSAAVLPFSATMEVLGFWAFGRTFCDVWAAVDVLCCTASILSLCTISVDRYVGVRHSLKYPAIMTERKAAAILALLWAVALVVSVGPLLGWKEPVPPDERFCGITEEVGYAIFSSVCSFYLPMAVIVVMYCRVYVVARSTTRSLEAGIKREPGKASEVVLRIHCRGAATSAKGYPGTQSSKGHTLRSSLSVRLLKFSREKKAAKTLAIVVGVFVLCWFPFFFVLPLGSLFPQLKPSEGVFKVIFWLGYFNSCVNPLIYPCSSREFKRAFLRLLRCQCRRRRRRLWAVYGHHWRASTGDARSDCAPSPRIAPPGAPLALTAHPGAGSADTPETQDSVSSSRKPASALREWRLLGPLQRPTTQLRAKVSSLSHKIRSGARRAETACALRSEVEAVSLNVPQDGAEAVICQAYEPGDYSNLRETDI
Outline: (§1)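 α1-agonist dose–response curves in isolated tissue: rabbit urethra (α1A), rat spleen (α1B), rat aorta (α1D). Agonist potency and efficacy read from the concentration–response curves.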

[5] = target: T3, Alpha-1B adrenergic receptor (Mesocricetus auratus, UniProt P18841); test: In vitro binding affinity towards alpha-1B adrenergic receptor of hamster clone in radioligand binding assay; format: single protein
T3 sequence (P18841 whole entry): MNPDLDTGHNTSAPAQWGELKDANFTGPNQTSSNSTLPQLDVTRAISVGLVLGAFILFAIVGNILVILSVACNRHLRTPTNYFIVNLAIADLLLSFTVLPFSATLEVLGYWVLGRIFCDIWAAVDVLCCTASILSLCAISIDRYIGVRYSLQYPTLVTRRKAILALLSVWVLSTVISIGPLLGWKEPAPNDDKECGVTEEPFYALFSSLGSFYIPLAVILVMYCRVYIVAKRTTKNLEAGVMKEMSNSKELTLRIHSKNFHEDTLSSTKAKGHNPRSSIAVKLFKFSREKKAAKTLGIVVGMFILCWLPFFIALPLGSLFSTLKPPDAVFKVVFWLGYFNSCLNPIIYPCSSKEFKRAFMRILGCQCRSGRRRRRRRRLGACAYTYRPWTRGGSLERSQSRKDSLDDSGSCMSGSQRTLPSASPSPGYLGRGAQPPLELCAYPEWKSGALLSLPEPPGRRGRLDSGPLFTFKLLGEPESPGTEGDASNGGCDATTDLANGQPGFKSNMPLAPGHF
Outline: (§2)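 Radioligand binding at α1 subtypes: α1A from rat submaxillary gland, α1B hamster clone, α1D rat clone. Run essentially per an earlier method.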

Canis familiaris [6] = test: Uroselectivity was determined by measuring effective dose required for 20 mmHg increase of mean arterial pressure (MAP) in vivo in dog; format: functional, Canis lupus familiaris, Artery
Outline: (§3)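 Dog model recording intraurethral pressure (IUP) and mean arterial pressure (MAP) simultaneously. Increasing iv doses given, maximal effect of each dose taken. Doses giving a 5 mmHg rise in IUP (ED Δ5) or 20 mmHg rise in MAP (ED Δ20) were calculated, in nmol/kg ± SEM, n ≥ 4 (2 or 3 where footnoted).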

[7] = target: T4, Alpha-2A adrenergic receptor (Homo sapiens, UniProt P08913); test: In vitro binding affinity towards alpha-2A adrenergic receptor of human clone in radioligand binding assay
T4 sequence (P08913 whole entry): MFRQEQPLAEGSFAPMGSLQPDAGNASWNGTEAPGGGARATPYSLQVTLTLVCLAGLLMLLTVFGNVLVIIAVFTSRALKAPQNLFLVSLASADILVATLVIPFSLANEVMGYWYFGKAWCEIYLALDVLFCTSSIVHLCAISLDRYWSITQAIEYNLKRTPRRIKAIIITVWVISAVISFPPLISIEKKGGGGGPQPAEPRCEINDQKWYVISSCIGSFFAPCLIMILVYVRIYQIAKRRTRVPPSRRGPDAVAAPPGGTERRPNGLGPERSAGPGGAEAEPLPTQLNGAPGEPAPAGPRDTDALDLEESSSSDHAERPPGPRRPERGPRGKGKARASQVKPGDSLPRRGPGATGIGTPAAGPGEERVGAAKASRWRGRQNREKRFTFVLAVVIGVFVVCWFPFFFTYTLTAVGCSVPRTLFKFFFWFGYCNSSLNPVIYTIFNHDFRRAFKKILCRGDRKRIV

[8] = target: T5, Alpha-2B adrenergic receptor (Rattus norvegicus, UniProt P19328); test: In vitro binding affinity towards alpha-2B adrenergic receptor of rat neonatal lung in radioligand binding assay
T5 sequence (P19328 whole entry): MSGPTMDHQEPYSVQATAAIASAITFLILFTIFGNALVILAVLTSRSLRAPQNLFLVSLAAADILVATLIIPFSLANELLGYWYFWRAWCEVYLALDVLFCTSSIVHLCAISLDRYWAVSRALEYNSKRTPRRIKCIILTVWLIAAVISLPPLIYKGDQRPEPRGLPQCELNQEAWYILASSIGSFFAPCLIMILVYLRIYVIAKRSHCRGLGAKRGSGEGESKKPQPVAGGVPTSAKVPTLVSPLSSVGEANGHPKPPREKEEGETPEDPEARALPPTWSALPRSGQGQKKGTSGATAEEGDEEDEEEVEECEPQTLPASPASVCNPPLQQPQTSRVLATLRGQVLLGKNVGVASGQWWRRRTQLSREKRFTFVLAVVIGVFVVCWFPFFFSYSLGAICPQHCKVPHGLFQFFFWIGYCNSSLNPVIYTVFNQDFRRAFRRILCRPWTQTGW

[9] = target: T6, Alpha-1A adrenergic receptor (Oryctolagus cuniculus) (UniProt O02824); test: Efficacy relative to phenylephrine (PE) to constrict tissue containing the alpha-1A adrenergic receptor in rabbit urethra; format: functional, tissue-based; outline: as §1
T6 sequence (whole entry): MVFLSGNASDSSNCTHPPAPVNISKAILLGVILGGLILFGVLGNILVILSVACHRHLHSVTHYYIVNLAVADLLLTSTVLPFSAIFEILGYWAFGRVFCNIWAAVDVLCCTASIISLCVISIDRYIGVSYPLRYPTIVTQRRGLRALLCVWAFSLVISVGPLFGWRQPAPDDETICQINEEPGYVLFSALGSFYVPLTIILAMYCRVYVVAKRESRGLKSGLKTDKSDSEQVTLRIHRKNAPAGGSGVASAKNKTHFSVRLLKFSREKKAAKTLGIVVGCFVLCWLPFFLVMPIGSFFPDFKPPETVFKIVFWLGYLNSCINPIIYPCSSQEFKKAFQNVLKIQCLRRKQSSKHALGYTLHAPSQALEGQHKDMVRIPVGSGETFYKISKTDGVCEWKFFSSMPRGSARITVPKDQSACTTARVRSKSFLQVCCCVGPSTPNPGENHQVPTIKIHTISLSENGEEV

[10] = target: T7, Alpha-1D adrenergic receptor (Rattus norvegicus, UniProt P23944); test: In vitro binding affinity towards alpha-1D adrenergic receptor of rat clone in radioligand binding assay; outline: as §2
T7 sequence (P23944 whole entry): T2 sequence (whole entry)

[11] = target: T2, Alpha-1D adrenergic receptor (Rattus norvegicus); test: Functional agonism of the compounds to constrict tissue containing the alpha-1D adrenergic receptor in rat aorta; format: tissue-based
Outline: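 Agonist dose–response curves were run on isolated tissue: rabbit urethra for α1A, rat spleen for α1B, and rat aorta for α1D.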

Canis familiaris [12] = test: Uroselectivity was determined by measuring effective dose required for 5 mmHg increase of intraurethral pressure (IUP) in vivo in dog; format: functional, Canis lupus familiaris; outline: as §3
[13] = Relative affinities for alpha-2a and alpha-1A receptors
Rattus norvegicus = species: Rattus norvegicus; test: Relative affinities for alpha2B and alpha1A receptors

Chain of Alpha adrenergic receptor 1A and 1B (Rattus norvegicus) (P15823 whole entry, looked up): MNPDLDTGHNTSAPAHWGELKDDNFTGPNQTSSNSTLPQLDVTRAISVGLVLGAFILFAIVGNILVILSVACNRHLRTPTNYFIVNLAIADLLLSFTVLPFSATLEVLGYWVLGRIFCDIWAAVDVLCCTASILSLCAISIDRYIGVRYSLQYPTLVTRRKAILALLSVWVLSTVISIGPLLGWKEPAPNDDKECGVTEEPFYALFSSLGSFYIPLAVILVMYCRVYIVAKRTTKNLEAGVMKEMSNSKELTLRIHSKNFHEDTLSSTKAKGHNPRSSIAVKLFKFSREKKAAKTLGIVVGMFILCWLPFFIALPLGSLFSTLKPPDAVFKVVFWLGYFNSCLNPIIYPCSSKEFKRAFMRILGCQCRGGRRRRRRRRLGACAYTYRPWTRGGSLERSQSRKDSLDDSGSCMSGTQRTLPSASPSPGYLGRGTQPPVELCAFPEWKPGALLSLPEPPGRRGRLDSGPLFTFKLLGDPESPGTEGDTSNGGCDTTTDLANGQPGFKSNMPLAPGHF
Chain of Alpha adrenergic receptor 1A and 1B (Rattus norvegicus) (P43140 whole entry, looked up): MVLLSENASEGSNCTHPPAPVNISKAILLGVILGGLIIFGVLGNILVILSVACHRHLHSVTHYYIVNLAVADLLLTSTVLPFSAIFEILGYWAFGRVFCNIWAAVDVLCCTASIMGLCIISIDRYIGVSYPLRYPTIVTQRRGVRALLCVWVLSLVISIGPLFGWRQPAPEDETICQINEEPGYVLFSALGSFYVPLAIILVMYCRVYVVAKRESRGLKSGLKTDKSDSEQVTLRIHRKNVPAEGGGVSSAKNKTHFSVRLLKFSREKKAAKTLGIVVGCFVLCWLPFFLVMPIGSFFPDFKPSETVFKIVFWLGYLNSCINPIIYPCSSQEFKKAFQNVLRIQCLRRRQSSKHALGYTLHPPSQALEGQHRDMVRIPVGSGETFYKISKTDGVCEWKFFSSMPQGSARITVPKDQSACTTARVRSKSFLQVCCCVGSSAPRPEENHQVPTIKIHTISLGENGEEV

Efficacy [4] [%] | Ki [5] [nM] | Ki [7] [nM] | Ki [8] [nM] | Efficacy [9] [%] | Ki [10] [nM] | pD2 [11] | SMILES | Selectivity [1] | Selectivity [2] | Ki [3] [nM] | ED delta20 (Canis familiaris [6]) [nM/kg] | ED delta5 (Canis familiaris [12]) [nM/kg] | Selectivity [13] | Selectivity (Rattus norvegicus)
 |  |  |  |  |  |  | COC(=O)Nc1cccc2c1CCCC2c1c[nH]cn1 (stereo not given) | 100 | 30 | 148 |  |  |  | 
100 | 2950 | 33.1 | 245 | 88 | 1480 | 5.59 | CS(=O)(=O)Nc1c(O)ccc2c1CCCC2C1=NCCN1 (stereo not given) |  |  |  | 0.27 | 0.16 |  | 
 | 1350 | 22.9 | 22.4 |  | 339 |  | CCS(=O)(=O)Nc1ccc2c(c1)C(c1c[nH]cn1)CCC2 (stereo not given) | 1 | 0.2 | 2040 |  |  | 0.02 | 0.02

SMILES | Efficacy [4] [%] | Ki [5] [nM] | Ki [7] [nM] | Ki [8] [nM] | Efficacy [9] [%] | Ki [10] [nM] | pD2 [11] | Selectivity [1] | Selectivity [2] | Ki [3] [nM] | ED delta20 (Canis familiaris [6]) [nM/kg] | ED delta5 (Canis familiaris [12]) [nM/kg] | Selectivity [13] | Selectivity (Rattus norvegicus)
Oc1cccc2c1CCCC2c1c[nH]cn1 (stereo not given) |  | 145 | 8.71 | 3.8 |  | 30.9 |  | 3 | 1 | 115 |  |  | 0.2 | 0.1

Source: ChEMBL document CHEMBL1148329, “Synthesis and structure-activity studies on N-[5-(1H-imidazol-4-yl)-5,6,7,8-tetrahydro-1-naphthalenyl]methanesulfonamide, an imidazole-containing alpha(1A)-adrenoceptor agonist” (J Med Chem, 2004)
